Eight compounds from ChEMBL document CHEMBL2424567, “Hybrid peptides endomorphin-2/DAMGO: design, synthesis and biological evaluation” (Eur J Med Chem, 2013) can be followed below.

The target of data set [1] is Delta-type opioid receptor (Rattus norvegicus, UniProt P33533). The data set is described as follows: Displacement of [3H]Ile5,6deltorphin-2 from delta opioid receptor in Wistar rat brain membranes by liquid scintillation counting. The format is cell membranes, Membrane. On the technique in general: Loss of bound radioactivity is the signal in a displacement assay; it reports binding, not function.

In data set [2] the test system is Mus musculus. The data set is described as follows: Antinociceptive effect in icv dosed CD1 mouse assessed as increase in tail-flick latency period by tail flick test. Type of data set: functional. A digest of the protocol:
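Male CD-1 mice (25–30 g) given i.c.v. injection under light isoflurane (2 mm caudal/2 mm lateral of bregma, 3 mm deep, 5 µL), various doses. Radiant infrared heat focused 3–4 cm from tail tip; withdrawal latency with 15 s cut-off. Baseline is the mean of three readings 15 min apart; readings at 5–30 min. Result as %MPE; AD50 with 95% confidence limits by graded dose–response.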
Background: In hot-plate and tail-flick tests a longer latency is read as antinociception.

For data set [3], the system named is Mus musculus. In words: Analgesic activity in icv dosed CD1 mouse assessed as inhibition of heat-induced jumping behaviour after 5 to 30 mins by hot plate method. Type of data set: functional. A digest of the protocol:
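Male CD-1 mice (25–30 g), lightly isoflurane-anaesthetised, injected i.c.v. 2 mm caudal and 2 mm lateral of bregma, 3 mm depth, 5 µL; various doses. Plate held at 55.0 ± 0.1 °C; latency to paw licking or jumping, 60 s cut-off. Baseline is the mean of three readings 15 min apart; readings at 5, 10, 15, 20 and 30 min. Result as %MPE; AD50 with 95% confidence limits by graded dose–response.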

The next data set deals with Mu-type opioid receptor (Rattus norvegicus, UniProt P33535). The data set is described as follows: Displacement of [3H]DAMGO from mu opioid receptor in Wistar rat brain membranes by liquid scintillation counting. The format is cell membranes, Membrane.
The species entered for another data set is Rattus norvegicus. The data set is described as follows: Selectivity ratio of Ki for delta opioid receptor in Wistar rat brain membranes to Ki for mu opioid receptor in Wistar rat brain membranes. The format is cell membranes. To be noted: Membrane. Put shortly: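 Washed Wistar rat brain membranes (0.2–0.4 mg/ml protein) incubated 30 min at 25 °C in 50 mM Tris-HCl pH 7.4 with BSA, captopril, bestatin and phosphoramidon (1 µM each). Radioligands were [3H]DAMGO (0.9–1.2 nM, μ) or [3H]Ile5,6-deltorphin-2 (0.8–1.3 nM, δ); competitor at 10^-11–10^-5 M; nonspecific binding with 10 µM naloxone. Filtration and scintillation counting; Ki by Cheng–Prusoff; δ/μ Ki ratio.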

Data set [4] is described as follows: Half life in human plasma at 100 ug/mL. The format is ADME, cell-free. Put shortly: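 Thawed human plasma spiked with compound in DMSO to 100 µg/mL final, incubated at 37 °C. Samples taken at set times were quenched with 5% ZnSO4/MeOH/ACN (5:3:2), centrifuged, and the supernatant analysed by reversed-phase HPLC-UV (275 or 254 nm). Calibration range 10–100 µg/mL. Three independent experiments.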

Calls of active or inactive are those of the source. Non-standard residues stand in square brackets, D forms with d. Residues, ends and D or L forms follow the SMILES beside them. *: point of attachment. NHCH2CH2OH = OCCN*; Sar = CNCC(=O)O

Sequence of Mu-type opioid receptor (P33535 whole entry): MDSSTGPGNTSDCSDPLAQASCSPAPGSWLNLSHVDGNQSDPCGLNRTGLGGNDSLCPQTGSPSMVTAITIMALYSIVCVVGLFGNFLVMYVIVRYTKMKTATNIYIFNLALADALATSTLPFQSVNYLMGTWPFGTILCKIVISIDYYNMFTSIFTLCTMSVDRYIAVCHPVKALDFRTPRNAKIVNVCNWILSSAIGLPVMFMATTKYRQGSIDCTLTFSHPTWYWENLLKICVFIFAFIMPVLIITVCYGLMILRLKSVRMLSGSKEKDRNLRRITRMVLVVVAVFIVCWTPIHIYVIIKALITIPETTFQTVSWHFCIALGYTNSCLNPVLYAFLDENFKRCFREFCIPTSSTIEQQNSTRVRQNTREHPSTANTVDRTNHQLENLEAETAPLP
Sequence of Delta-type opioid receptor (P33533 whole entry): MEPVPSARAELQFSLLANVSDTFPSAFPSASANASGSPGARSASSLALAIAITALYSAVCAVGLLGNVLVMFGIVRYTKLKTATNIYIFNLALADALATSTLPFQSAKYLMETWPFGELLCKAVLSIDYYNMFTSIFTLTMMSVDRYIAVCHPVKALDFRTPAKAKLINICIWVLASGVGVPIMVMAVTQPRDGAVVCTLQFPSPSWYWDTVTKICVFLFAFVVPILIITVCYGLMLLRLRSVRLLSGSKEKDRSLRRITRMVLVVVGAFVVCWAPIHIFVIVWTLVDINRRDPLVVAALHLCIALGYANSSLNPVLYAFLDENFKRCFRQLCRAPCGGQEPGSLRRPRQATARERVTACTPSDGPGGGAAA

A word on the Ki: it is the dissociation constant of the complex between target and ligand, obtained from inhibition or displacement. Low readings indicate a stronger hold on the target, high ones a looser hold on the target. Take `C[C@@H](NC(=O)[C@@H](N)Cc1ccc(O)cc1)C(=O)NCC(=O)N(C)[C@@H](Cc1ccccc1)C(=O)NCCO` [DAMGO]: the Ki in data set [1] was > 10000 nM.
Consider `CN(C(=O)[C@@H]1CCCN1C(=O)[C@@H](N)Cc1ccc(O)cc1)[C@@H](Cc1ccccc1)C(=O)N[C@@H](Cc1ccccc1)C(=O)NCCO.O=C(O)C(F)(F)F`, for which the AD50 in the data set with Mus musculus [2] is recorded as 3.03 nmol; in the data set with Mus musculus [3] it was 9.6 nmol. The Ki was > 10000 nM in data set [1] and 155 nM at Mu-type opioid receptor.
In the same order, the values of `CN(CC(=O)N[C@@H](Cc1ccccc1)C(=O)NCCO)C(=O)[C@@H]1CCCN1C(=O)[C@@H](N)Cc1ccc(O)cc1` (H-YP[Sar]F-NHCH2CH2OH) are “inactive”, “inactive”, > 10000 nM and > 10000 nM.
`N[C@@H](Cc1ccc(O)cc1)C(=O)N1CCC[C@H]1C(=O)N[C@@H](Cc1ccccc1)C(=O)N[C@@H](Cc1ccccc1)C(=O)NCCO.O=C(O)C(F)(F)F`: the AD50 in the data set with Mus musculus [2] is reported as 3.44 nmol; in the data set on Mus musculus [3] it was 6.66 nmol. For the same compound, the Ratio Ki in the data set listed under Rattus norvegicus was 8.9. Besides, the Ki in data set [1] is 799 nM; on Mu-type opioid receptor, 90 nM.
As for `CN(C(=O)[C@H](Cc1ccccc1)NC(=O)[C@@H]1CCCN1C(=O)[C@@H](N)Cc1ccc(O)cc1)[C@@H](Cc1ccccc1)C(=O)NCCO.O=C(O)C(F)(F)F`, the AD50 came out at 5.56 nmol in the data set with Mus musculus [2] and 9.44 nmol with Mus musculus [3]. In addition, the Ratio Ki in the data set filed under Rattus norvegicus was found to be 17.2. Besides, the results for the inhibition constant Ki (in data set [1]; on Mu-type opioid receptor) were 3860 nM and 224 nM, respectively.
The half-life is the time needed for the level to fall by half in the phase considered. As for `CN(C(=O)[C@H](Cc1ccccc1)N(C)C(=O)[C@@H]1CCCN1C(=O)[C@@H](N)Cc1ccc(O)cc1)[C@@H](Cc1ccccc1)C(=O)NCCO.O=C(O)C(F)(F)F`, the AD50 in the data set on Mus musculus [2] is listed as 2.65 nmol; in the data set with Mus musculus [3], 3.77 nmol. In addition, the Ratio Ki in the data set listed under Rattus norvegicus came to 188. The figures for the Ki (in data set [1]; at Mu-type opioid receptor) were 6400 nM and 34 nM, respectively. Also, the half-life at 100 ug/mL in data set [4] was found to be 40 min.
In the case of `NC(=O)[C@H](Cc1ccccc1)NC(=O)[C@H](Cc1ccccc1)NC(=O)[C@@H]1CCCN1C(=O)[C@@H](N)Cc1ccc(O)cc1` [ENDOMORPHIN 2], the AD50 in the data set with Mus musculus [2] was 1.49 nmol; in the data set on Mus musculus [3], 2.29 nmol.
With `CC[C@H](C)[C@H](NC(=O)[C@H](CCC(=O)O)NC(=O)[C@H](Cc1ccccc1)NC(=O)[C@H](C)NC(=O)[C@@H](N)Cc1ccc(O)cc1)C(=O)N[C@H](C(=O)NCC(N)=O)[C@@H](C)CC`, the inhibition constant Ki at Mu-type opioid receptor is > 10000 nM.
